These results are taken from article PMC6732210 (Journal of chemical information and modeling, 2017).

“Also recorded” adds a separate entry of the source. Read-outs that look alike come from different tables or passages of the source.

The subject of one data set is L929 cells. The data set can be described thus: TNF-α-induced L929 cytotoxicity. It is filed as cell-based. As to conditions: 25–200 μM, 10 ng/mL TNF-α and 1 μg/mL actinomycin D, 18 h. Put shortly:
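L929 cells seeded at 2.0 × 10⁴ cells/well and cultured overnight. Test compound (25–200 μM) was premixed with 10 ng/mL TNF-α plus 1 μg/mL actinomycin D, then added for 18 h. Viability was read by microscopy and CCK-8 (OD 450 nm). %I = (OD AMD+TNF+compound − OD AMD+TNF)/(OD AMD − OD AMD+TNF) × 100. Three independent experiments in triplicate, mean ± SEM.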

Data set [1] deals with T1, TNFR1 (Homo sapiens, UniProt P19438).
T1 sequence (P19438 30-455): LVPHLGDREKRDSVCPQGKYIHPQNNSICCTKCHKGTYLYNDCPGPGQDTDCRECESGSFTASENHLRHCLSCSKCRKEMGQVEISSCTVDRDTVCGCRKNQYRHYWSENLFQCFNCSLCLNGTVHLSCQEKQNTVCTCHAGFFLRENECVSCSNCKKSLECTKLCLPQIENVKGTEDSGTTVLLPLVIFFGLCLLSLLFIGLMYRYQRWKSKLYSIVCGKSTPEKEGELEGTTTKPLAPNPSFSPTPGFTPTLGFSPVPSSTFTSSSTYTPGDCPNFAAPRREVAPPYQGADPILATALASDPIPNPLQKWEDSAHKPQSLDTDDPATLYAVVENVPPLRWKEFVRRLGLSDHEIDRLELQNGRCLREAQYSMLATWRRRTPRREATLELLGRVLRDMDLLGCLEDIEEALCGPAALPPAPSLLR
The data set can be described thus: SPR-based binding assay, immobilized TNFR1. The settings on record: read-out: Kd for TNFR1, 4 to 256 μM, steady-state affinity model. The method, boiled down: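 Human TNFR1 in 10 mM sodium acetate, pH 5.5, amine-coupled to a CM5 chip. Single-concentration screen at 50 μM in PBS with 5% DMSO, 120 s injection at 30 μL/min. For affinity, 4–256 μM in the same buffer was passed over reference and active channels at 30 μL/min, with 120 s association and 120 s dissociation. Kd from a steady-state affinity fit.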

The target of data set [2] is TNF-α (Homo sapiens, UniProt P01375). Description: SPR-based binding assay, immobilized TNF-α. The settings on record: read-out: Kd (μM) TNF-α, 2–128 μM, PBS with 5% DMSO. The method, boiled down: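 Human TNF-α at 50 μg/mL in 10 mM sodium acetate, pH 5.0, amine-coupled to a CM5 chip. Hits were screened at 50 μM in PBS running buffer with 5% DMSO. A 2–128 μM concentration series was injected for 120 s, with 120 s dissociation. Kd came from fitting the sensorgrams in evaluation software. Representative of three independent experiments.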

The target of data set [3] is TNF-α. As to conditions: read-out: Kd TNF-α; cited from earlier work.
The target in data set [4] is TNFR1. As to conditions: cited from earlier work.

TNF-α (Homo sapiens, UniProt P01375), sequence (P01375 77-233 limits assumed): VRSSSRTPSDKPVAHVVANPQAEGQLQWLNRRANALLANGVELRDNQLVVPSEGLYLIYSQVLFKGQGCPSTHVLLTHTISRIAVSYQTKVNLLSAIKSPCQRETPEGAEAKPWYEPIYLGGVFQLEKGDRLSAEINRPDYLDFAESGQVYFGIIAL

In general, Kd refers to the equilibrium constant for the complex coming apart. With `O=C(NCc1ccc2c(c1)OCO2)C1CCCN(c2ncnc3nc[nH]c23)C1` (centres unmarked) [Compound R1], in the data set with L929 cells, the “Inhibition of TNF-α-mediated cytotoxicity on L929 cells (in words)” value is listed as “dose-dependent inhibition; also recorded: activities similar to that of C87”. Also, the Kd on TNFR1 [1] came to 16 µM.

As to `O=c1c(N=Nc2nc3ccccc3s2)c(-c2ccccc2)[nH]n1-c1ccc([N+](=O)[O-])cc1` [Compound T1], in the data set on L929 cells, the “Inhibition of TNF-α-mediated cytotoxicity on L929 cells (in words)” value is given as “dose-dependent inhibition; also recorded: activities similar to that of C87”. Also, the Kd at TNF-α [2] was determined as 11 µM. On the same counts, the results for `O=C1Nc2c(S(=O)(=O)Nc3ccccc3)cc(S(=O)(=O)Nc3ccccc3)c3cccc1c23` [Compound T2] are “no activity” and 58 µM. On the same counts, the results for `O=C(O)CCC(=O)Nc1sc2c(c1C(=O)Nc1cccc3ccccc13)CCCC2` [Compound T4] are “no activity” and 113 µM. Turning to `Cc1cc2occ(CN(C)CCN(C)Cc3cn(-c4cccc(C(F)(F)F)c4)c4ccccc34)c(=O)c2cc1C` [SPD-304], the dissociation constant (Kd) at TNF-α [3] is 5.36 µM. As to TNF-α, the Kd at TNFR1 [4] (read-out: Kd for binding of TNF-α to TNFR1) was 0.00176 µM. On to “physcion-8-O-β-D-monoglucoside [reference compound]”, for which the equilibrium dissociation constant (Kd) on TNFR1 [4] (read-out: Kd TNFR1) was 0.376 µM.
